Hep lipid drop: hepatic lipid droplet formation modulation | AML12 mouse hepatocytes, oleate lipid droplets, BODIPY imaging | inhibition, % at 6.5 µM | hit rate 0.4% among 240,000;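 active = lipid droplet intensity inhibited by at least 50%, with more than 500 cells counted; inconclusive = wells with under 300 cells, treated as cytotoxic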
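material = mouse AML12 hepatocyte cell line, fixed after treatment | also added = 100 µM oleic acid challenge | doses = compound at 6.5 µM only | schedule = overnight exposure | technique = Image-based BODIPY and DAPI two-channel analysis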
VLA-4 inh: inhibition in a human VLA-4 binding assay | hit rate 0.2% among 330,000 | VLA-4 expressing cells, ligand binding flow cytometry | AID 2557 | inhibition, % (about 7 µM as worked out from the volumes in the protocol); in the data active = inhibition above about 50%
GRK2 inh: inhibitors of human GRK2 displacing RNA aptamer | P25098 | bead flow cytometry, FAM-aptamer displacement from GRK2 | AID 488847 | hit rate 0.59% among 330,000 | inhibition of aptamer binding, % at 10 µM;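 active = inhibition of aptamer binding above 40%, roughly 3 SD of noise, on plates passing a quality check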;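 also: median bead fluorescence of bound FAM aptamer so fluorescent compounds give negative values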
proCasp7 act: counter-screen for procaspase-3 activators: activators of human procaspase-7; activation, % at 8.5 µM; hit rate 0.093% among 330,000; AID 463210; recombinant procaspase-7, Ac-DEVD-pNA absorbance 405 nm; D23A/D198A/D206A triple mutant, cannot self-cleave; scale: DMSO 0, 5 µM enzyme 100;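 active = percent activation above the screen-wide mean plus 3 SD, cut at about 25% in these data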
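signal = Epi-absorbance of released pNA at 405 nm, two timepoints | assay system = Uncleavable procaspase-7 mutant enzyme | reagent = Ac-DEVD-pNA substrate, 400 µM as added | times = 1 h enzyme–compound preincubation and 2 h substrate reaction, both 25 °C | benchmarks = low DMSO alone, high DMSO plus 5 µM PC-7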
JMJD2C inh: blocks human GASC-1 demethylase activity; inhibition, % at 2.35 µM; GST-JMJD2C(1-420) H3K9me3 demethylation, DELFIA europium; hit rate 0.069% among 330,000; AID 2099; Q9H3R0;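 active = more than half of a compound's replicate wells show inhibition beyond 50%, single wells judged on their own value; inconclusive = some, but no more than half, of replicates pass 50% inhibition; inactive = no replicate passes 50% inhibition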;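 also: signal counts dimethyl H3K9 product captured on neutravidin plate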
Target sequence (Q9H3R0 1-420 limits assumed): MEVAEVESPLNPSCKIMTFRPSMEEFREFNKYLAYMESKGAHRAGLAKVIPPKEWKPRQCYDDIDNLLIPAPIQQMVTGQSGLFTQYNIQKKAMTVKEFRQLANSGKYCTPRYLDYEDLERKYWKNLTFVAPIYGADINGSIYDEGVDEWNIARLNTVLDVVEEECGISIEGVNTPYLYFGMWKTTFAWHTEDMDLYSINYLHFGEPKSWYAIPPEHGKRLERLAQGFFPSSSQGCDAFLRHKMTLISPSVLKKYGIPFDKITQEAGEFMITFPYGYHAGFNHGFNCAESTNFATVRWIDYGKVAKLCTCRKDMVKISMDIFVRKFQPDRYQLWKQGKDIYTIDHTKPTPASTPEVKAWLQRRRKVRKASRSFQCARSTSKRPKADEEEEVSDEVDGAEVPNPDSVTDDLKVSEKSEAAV
procasp3 activ: procaspase-3 (human) activation | recombinant procaspase-3 D3A, Ac-DEVD-pNA absorbance 405 nm | activation, % at 8.5 µM | hit rate 0.11% among 330,000 | AID 463141;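 active = activation above the mean of all tested compounds plus 3 SD, cut at about 21% in these data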
Target sequence (P42574 whole entry D9A/D28A/D175A): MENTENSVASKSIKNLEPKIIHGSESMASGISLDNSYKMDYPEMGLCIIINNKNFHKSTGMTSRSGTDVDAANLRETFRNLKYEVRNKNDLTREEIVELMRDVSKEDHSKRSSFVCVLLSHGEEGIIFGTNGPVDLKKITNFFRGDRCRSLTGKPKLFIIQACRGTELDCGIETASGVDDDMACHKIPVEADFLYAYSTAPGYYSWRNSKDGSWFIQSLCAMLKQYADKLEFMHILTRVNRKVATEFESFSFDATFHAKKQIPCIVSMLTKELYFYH
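Assay system – Procaspase-3 D3A mutant, all three cleavage aspartates alanine · Controls – DMSO-only low control, 5 µM PC-3 D3A high control · Schedule – 1 h compound preincubation, 2 h substrate hydrolysis at 25 °C · Signal – 405 nm absorbance of p-nitroaniline, reads at 0 and 120 min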
Hits are given with their value; 0 = inactive; ? = inconclusive; - = not tested or not shown. Sampled rows, rich in hits. Any-hit rate of the full collection: about 1.3%.

SMILES | Hep lipid drop | VLA-4 inh | GRK2 inh | proCasp7 act | JMJD2C inh | procasp3 activ
COc1ccc(NC(=O)CN2C(=O)S/C(=C/c3cccn3-c3ccc(C(=O)O)cc3)C2=O)cc1 | 0 | 0 | 49 | - | 0 | -
CCN(CC)c1ccc(/C=N/NC(=S)NCc2ccccc2)c(O)c1 | 0 | 0 | 42 | 0 | 0 | 0
O=C1CN(C(=O)COC(=O)c2cccs2)c2ccccc2N1 | - | 0 | 0 | 0 | - | 0
CC(C)NC(=S)NCc1cccnc1 | 0 | 0 | 99 | 0 | 0 | 0
Cn1c2ccccc2c(=O)c2cc(C#Cc3ccccn3)ccc21 | - | 0 | 0 | 0 | 0 | 0
CCn1c(C)nc2cc(C(=O)NNC(=O)CN(C)S(=O)(=O)c3ccc(NC(C)=O)cc3)ccc21 | - | 0 | 100 | 0 | 0 | 0
Cn1ccnc1C(OC(=O)c1ccc(Cl)cc1)C(F)(F)F (stereo unspecified) | 0 | 0 | 0 | 0 | 0 | 0
Cc1ccc(NC(=O)CN2C(=O)S/C(=C\c3cccn3-c3cccc(C(=O)O)c3)C2=O)cc1C | 0 | 0 | 0 | 0 | 0 | 0
Cc1cccc(NC(=O)C2CCN(S(=O)(=O)c3cccc4nsnc34)CC2)n1 | - | 0 | 0 | 0 | 52 | 0
Cc1c(NC(=O)CN2C(=O)NC3(CCCC3)C2=O)c(=O)n(-c2ccccc2)n1C | 0 | 0 | 0 | 0 | - | 0
COc1ccc(CN(C)C(C)C(=O)Nc2ccc(S(=O)(=O)N3CCOCC3)cc2)c(OC)c1 (stereo unspecified) | 0 | 0 | 0 | 0 | 0 | 0
Cc1onc(-c2ccccc2)c1C(=O)NC(=S)NNC(=O)c1ccncc1 | 0 | 0 | 74 | 0 | 0 | 0
COc1cccc(-n2nnc3c(=O)n(Cc4ccccc4F)cnc32)c1 | - | 0 | 0 | 0 | 92 | 0
CCC1CSC(Nc2ccc(C(=O)/C=C/c3ccc(OC)c(OC)c3)cc2)=N1 (stereo unspecified) | 0 | 0 | 48 | 0 | 0 | 0
Nc1nc(COC(=O)C2CC(=O)N(CCc3ccccc3)C2)nc(Nc2ccccc2)n1 (stereo unspecified) | - | 0 | 0 | 0 | 0 | 0
O=C(CSc1nnc(NC(=O)C2CC2)s1)Nc1cccc(F)c1 | 0 | 0 | 0 | 0 | 0 | 0
O=c1[nH]cnc2c1c(-c1ccccc1)cn2-c1ccccc1 | 0 | 0 | 0 | 0 | 62 | 0
C=CCC[C@H](Cc1ccc(F)cc1)C(=O)OC[C@@H](NC(=O)[C@@H](CC=C)CC(=O)N[C@@H](CO)Cc1ccccc1)C(C)(C)C | - | 0 | 49 | 0 | 0 | 0
COC(=O)c1cc(S(=O)(=O)Nc2cccc(C)c2C)cn1C | 0 | 0 | 0 | 0 | 0 | 0
C=CCN(CC=C)Cc1c(O)ccc2c1oc(=O)c1ccccc12 | - | 0 | 0 | 0 | 79 | 0
CC1(NC(=O)CC[N+](C)(C)CCO)CS(=O)(=O)CC1S(=O)(=O)[O-] (stereo unspecified) | 0 | 0 | 47 | 0 | 0 | 0
Cn1nnnc1SCC1=C(C(=O)O)N2C(=O)[C@@H](NC(=O)[C@H](O)c3ccccc3)[C@H]2SC1 | 0 | 0 | 52 | 0 | 0 | 0
Cc1ccc(C(C)C)c(OCC(O)CNC2CCCC2)c1 (stereo unspecified) | 0 | 0 | 0 | 0 | 0 | 0
CCOC(=O)C1=C(C)NC(SCC(=O)Nc2nc(C)cs2)=C(C#N)C1c1cccs1 (stereo unspecified) | - | 0 | 51 | 0 | 0 | 0
CC(C)(C)c1csc(NC(=O)c2ccc(Cl)s2)n1 | 0 | 0 | 0 | 0 | 0 | 0
SMILES | Hep lipid drop | VLA-4 inh | GRK2 inh | proCasp7 act | JMJD2C inh | procasp3 activ
CC(C(=O)OCC(=O)N1CCCCC1)N1C(=O)c2ccccc2C1=O (stereo unspecified) | - | 0 | 0 | 0 | 0 | 0
COC(=O)NNC(=O)c1ccc(C)c(Br)c1 | 0 | 0 | 80 | 0 | 0 | 0
O=C(Nc1nc(-c2ccc(S(=O)(=O)N3CCCCCC3)cc2)cs1)c1ccccc1 | 0 | 0 | 0 | 0 | 0 | 0
CCOC(=O)C1=NN(C(C)=O)C2(CC(=O)N(c3cc(C)cc(C)c3)C2=O)C1 (stereo unspecified) | 0 | 0 | 100 | 0 | 0 | 0
NC(=O)c1c(NC(=O)C2CC=CCC2C(=O)O)sc2c1CCCCC2 (stereo unspecified) | 0 | 0 | 48 | 0 | 0 | 0
COc1cc2ncnc(NCc3cccc(Cl)c3)c2cc1OC | 51 | 0 | 0 | 0 | 0 | 0
COc1ccc(C(=O)NC2CC3CCCC(C2)N3Cc2ccccc2)cc1 (stereo unspecified) | 0 | 0 | 0 | 0 | 60 | 0
CCOC(=O)c1ccc(NC(=O)CCOc2ccccc2)cc1 | 0 | 0 | 0 | 0 | 0 | 0
CC1(C)Cc2c(cnn2-c2ccccc2)C(NC(=O)CCN2CCCCO2)C1 (stereo unspecified) | 0 | 0 | 0 | 0 | 0 | 0
Nc1c(N(Cc2ccco2)C(=O)COc2ccccc2Cl)c(=O)[nH]c(=O)n1Cc1ccccc1 | - | 0 | 0 | 0 | 0 | 0
CCOC(=O)c1c(NC(NC(C)=O)C(Cl)(Cl)Cl)sc2c1CCCC2 (stereo unspecified) | 0 | 0 | 73 | 0 | 0 | 0
Cn1c2c(c(=O)n(C)c1=O)CN(CCCN1CCOCC1)CN2 | 0 | 0 | 0 | 0 | 53 | 0
N#C/C(C(=O)N1CCCCC1)=C1/N=C(NC(=O)c2ccc(F)cc2)c2ccccc21 | 0 | 0 | 0 | 0 | 0 | 0
COc1ccc(CN2CCS(=O)(=O)CC2)cc1OC | 0 | 0 | 0 | 0 | 0 | 0
CN(C(=O)c1ccc(COc2ccccc2Br)o1)c1ccccc1 | 0 | 0 | 0 | 0 | 0 | 0
Cc1[nH][nH]c(=O)c1C(c1ccc(-c2cccc(Cl)c2)o1)c1c(C)[nH][nH]c1=O | 0 | 0 | 0 | 0 | 0 | 0
Cc1oc(-c2ccccc2)cc1C(=O)Nc1ccccc1 | 0 | 0 | 0 | 0 | 0 | 0
O=C(CN1C(=O)NC2(CCCC2)C1=O)NNC(=O)c1ccc(Cl)cc1 | - | 0 | 0 | 0 | 0 | 0
CC1=CC(=O)c2c(O)ccc(O)c2C1=O | 0 | 0 | 46 | 0 | - | 0
Cc1cccc(NC(=O)C2CCCN(S(=O)(=O)c3c(C)nn(C)c3C)C2)n1 (stereo unspecified) | 0 | 0 | 0 | 0 | 63 | 0
COc1ccc(-c2[nH]c3ccccc3c2SCCNC(=O)c2ccccc2)cc1 | 0 | 0 | 0 | 0 | 0 | 0
Fc1ccc(-c2cc3nc(-c4ccccc4)cc(N4CCOCC4)n3n2)cc1 | 0 | 0 | 0 | 0 | 0 | 0
O=c1c2cccnc2[nH]c(=S)n1CCC1=CCCCC1 | - | 0 | 70 | 0 | 0 | 0

Source: PubChem
